{"source": "paper PMC4166030", "about": "(Bioconjugate Chemistry, 2014)", "system": "KRAS2 G12D RNA", "test": "CD thermal melting of TO-PNA-peptide:RNA duplexes", "format": "binding", "how_it_was_run": "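Gel-purified synthetic RNA 20mers were annealed with the test compound at 1 μM each (final) in sodium phosphate, 1.0 M NaCl, 5 mM EDTA, pH 7.2, by heating at 95 °C for 10 min and then cooling for 10 min. CD at 265 nm was tracked over a 25→95 °C ramp at 0.5 °C/min, with baseline slopes subtracted. Tm was taken as the first-derivative maximum (two-state model); n = 3, ± SD.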", "data": [{"substance": "GCCATOTCAGCTCC-AEEA-D(Cys-Ser-Lys-Cys) (disulfide) [TO2]", "values": [{"measurement": "Tm decrease relative to TO1 (12mer) KRAS2 G12D duplex", "result": 2, "unit": "°C"}]}]}
